A1 apoptosis 2 – blocks A1, raising caspase activity. MEF A1-2A-BIM cells, caspase-Glo luminescence, 3 h; percent of clofoctol response, DMSO zero. caspase activation, % (test concentration not listed). 24,000 tested, under 10 active; in the data active = caspase activation above about 5.9%
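system = A1-2A-BIM-expressing MEF cells | quantity = 2500 MEF cells/well | dosing = 50 nL compound per well, pinned | schedule = overnight cell settling, then 3 h compound exposure, 37 °C | signal = luminescence from DEVD-luciferin Caspase-Glo reagent, 1:1 in 50 mM HEPES, 1 h RT | read-out = Caspase-3/7 activation, seen as rise in luminescence signal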
T cruzi intra – blocks T. cruzi growth inside host cells; intracellular Trypanosoma cruzi in host cells, plate reader; activity score (inhibition), % at 5.01 µM; 4.9% of 22,000 active; AID 651903; in the data active = activity score above about 55%;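 also: parasites and compound incubated about four days before reading; 0% = median of neutral control wells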
INS-1E ATP HTS – rescue of cytokine-induced death in INS-1E beta cells. INS-1E cytokine-induced death, ATP luminescence, 48 h; normalised: neutral wells 0, positive control 100. protection from cytokine-induced ATP loss, % at 10 µM. 0.1% of 20,000 active;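 active = mean replicate protection from cytokine-induced ATP loss at least 50% and at least 75% of replicates each reaching 50%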
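Assay system: INS-1E rat cells / Quantity: 8000 cells per well / Medium: RPMI without phenol red, 5% FBS / Probe or stimulus: three-cytokine cocktail (IFN-γ, TNF-α, IL-1β) / Dosing: one compound concentration, pin transfer / Timing: 48 h co-treatment, 10 min post-lysis read / Technique: CellTiter-Glo luminescence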
Numbers without * were called inactive; nt = no result shown. This is one part of a sample in which hits are shown more often than they occur.

SMILES	A1 apoptosis 2	T cruzi intra	INS-1E ATP HTS
Cc1ccccc1/C=N/NC(=O)CCCCCCC(=O)Nc1ccccc1O	1.6	5.1	0.9
C[C@@H]1CN([C@H](C)CO)C(=O)c2cccc(NC(=O)c3ccncc3)c2O[C@H]1CN(C)S(=O)(=O)c1ccccc1	nt	-35.2	11.0
C[C@H]1CN([C@@H](C)CO)C(=O)Cc2cc(NC(=O)Nc3ccc(C(F)(F)F)cc3)ccc2O[C@@H]1CN(C)Cc1ccc(-c2ccccc2)cc1	nt	70.2*	-56.1
COc1ccc(S(=O)(=O)N(C)C[C@H]2Oc3ccc(NC(=O)CCN4CCOCC4)cc3C(=O)N([C@@H](C)CO)C[C@H]2C)cc1	-0.3	-4.5	-4.6
C[C@@H]1CN([C@@H](C)CO)C(=O)c2cccc(NC(=O)c3nc4ccccc4s3)c2O[C@H]1CN(C)Cc1ccccc1	0.5	37.0	-13.7
C[C@H]1CN([C@@H](C)CO)C(=O)Cc2cc(NC(=O)Cc3ccccc3)ccc2O[C@H]1CN(C)Cc1ccc(C(=O)Nc2ccccc2N)cc1	0.8	nt	nt
C[C@H](CO)N1C[C@H](C)[C@H](CN(C)Cc2ccc(C(=O)Nc3ccccc3N)cc2)Oc2ccc(NC(=O)C3CC3)cc2CC1=O	nt	62.8*	31.6
C[C@@H]1CN([C@H](C)CO)C(=O)c2cccc(NC(=O)C3CC3)c2O[C@@H]1CN(C)Cc1ccc(Oc2ccccc2)cc1	nt	-8.0	-23.9
COc1ccc(NC(=O)Nc2cccc3c2O[C@H](CN(C)Cc2ccc(C(=O)Nc4ccccc4N)cc2)[C@@H](C)CN([C@H](C)CO)C3=O)cc1	nt	36.5	9.2
COc1ccc(NC(=O)N(C)C[C@@H]2Oc3c(NS(=O)(=O)c4ccccc4)cccc3C(=O)N([C@@H](C)CO)C[C@@H]2C)cc1	nt	-6.9	4.3
C[C@H]1CN([C@@H](C)CO)C(=O)c2cccc(NC(=O)c3ccncc3)c2O[C@H]1CN(C)Cc1ccc(C(=O)O)cc1	1.4	-30.3	12.7
C[C@H](CO)N1C[C@H](C)[C@H](CN(C)S(=O)(=O)c2ccccc2)Oc2ncc(-c3ccccc3)cc2C1=O	1.7	16.0	nt
COc1ccc(/C=N/NC(=O)c2ccccn2)cc1Br	-4.9	0.3	-3.4
Cc1noc(C)c1NC(=O)N(C)C[C@@H]1Oc2c(NC(=O)Nc3ccccc3)cccc2C(=O)N([C@H](C)CO)C[C@H]1C	-0.2	-12.5	12.6
C[C@@H]1CN([C@@H](C)CO)C(=O)c2cccc(NC(=O)NC3CCCCC3)c2O[C@H]1CN(C)Cc1ccc(Cl)c(Cl)c1	nt	62.4*	-4.7
Cc1ccsc1/C=N\NC(=O)CCCCCC(=O)NO	nt	2.9	118.0*
C[C@@H]1CCCCO[C@H](CN(C)Cc2ccc(C(F)(F)F)cc2)[C@@H](C)CN([C@H](C)CO)C(=O)c2cc(NC(=O)Nc3cccc4ccccc34)ccc2O1	nt	74.0*	-4.0
C[C@@H]1CN([C@@H](C)CO)C(=O)Cc2cc(NS(=O)(=O)c3ccccc3)ccc2O[C@@H]1CN(C)S(=O)(=O)c1cccs1	0.5	8.7	2.2
Cc1cc(C(=O)Nc2cccc3c2O[C@H](CN(C)Cc2ccc(C(=O)Nc4ccccc4N)cc2)[C@H](C)CN([C@@H](C)CO)C3=O)n(C)n1	nt	27.6	60.0*
C[C@H](CO)N1C[C@H](C)[C@H](CN(C)S(=O)(=O)c2cccs2)Oc2ncc(C#Cc3cccc(F)c3)cc2C1=O	nt	71.3*	nt
C[C@H]1CN([C@@H](C)CO)C(=O)c2cc(NC(=O)Nc3ccc4c(c3)OCO4)ccc2O[C@@H]1CN(C)Cc1ccc2c(c1)OCO2	0.9	-1.5	-4.4
C[C@@H]1CCCCO[C@@H](CN(C)C(=O)Nc2ccc(C(F)(F)F)cc2)[C@@H](C)CN([C@H](C)CO)C(=O)c2cc(NS(=O)(=O)c3ccccc3)ccc2O1	nt	60.7*	-3.8
COc1cc(Cl)c(/C=N/NC(=O)c2cccc(C(=O)NO)c2)c(Cl)c1OC	-1.0	-15.3	-5.2
C[C@@H]1CN([C@@H](C)CO)C(=O)c2cc(NC(=O)Nc3cccc4ccccc34)ccc2O[C@@H]1CN(C)Cc1ccc(Cl)c(Cl)c1	nt	51.8	nt
C[C@H](CO)N1C[C@H](C)[C@@H](CN(C)Cc2ccccc2)Oc2c(NC(=O)c3ccc(-c4nccs4)cc3)cccc2C1=O	nt	53.4	-8.6
SMILES	A1 apoptosis 2	T cruzi intra	INS-1E ATP HTS
C[C@@H]1CN([C@H](C)CO)C(=O)c2cccc(NS(=O)(=O)c3ccc(Cl)cc3)c2O[C@@H]1CN(C)S(=O)(=O)c1ccccc1	0.9	-12.8	6.3
Cc1noc(C)c1S(=O)(=O)Nc1ccc2c(c1)C(=O)N([C@H](C)CO)C[C@@H](C)[C@H](CN(C)C(=O)Nc1ccc(C(F)(F)F)cc1)OCCCC[C@@H](C)O2	-1.3	nt	nt
C[C@@H]1CN([C@H](C)CO)C(=O)c2cccc(NC(=O)Nc3cccc4ccccc34)c2O[C@@H]1CN(C)S(=O)(=O)c1ccc(F)cc1	nt	9.6	6.0
C[C@H]1CN([C@@H](C)CO)C(=O)c2cc(NS(C)(=O)=O)ccc2O[C@@H]1CN(C)CC1CCCCC1	nt	15.9	nt
C[C@@H]1CN([C@@H](C)CO)C(=O)c2cc(NC(=O)Nc3ccc(C(F)(F)F)cc3)ccc2O[C@@H]1CN(C)Cc1ccc(C(F)(F)F)cc1	-0.3	52.0	-62.2
C[C@@H]1CN([C@H](C)CO)C(=O)CCCn2nncc2CO[C@H]1CN(C)S(=O)(=O)c1ccc(-c2ccccc2)cc1	1.2	-4.1	2.2
C[C@@H]1CCCCO[C@@H](CN(C)C(=O)CCC(F)(F)F)[C@@H](C)CN([C@H](C)CO)C(=O)c2cc(NC(=O)c3ccccc3)ccc2O1	nt	-10.7	-9.2
Cc1ccsc1/C=N/NC(=O)CCCCCCC(=O)Nc1ccccc1O	0.7	-0.2	8.2
C[C@@H]1CN([C@@H](C)CO)C(=O)c2cccc(NS(=O)(=O)c3cn(C)cn3)c2O[C@@H]1CN(C)C(=O)Nc1ccc(C(F)(F)F)cc1	0.0	-24.0	8.2
COc1ccc(NC(=O)Nc2ccc3c(c2)CC(=O)N([C@@H](C)CO)C[C@H](C)[C@@H](CN(C)Cc2ccc(Oc4ccccc4)cc2)O3)cc1	0.2	62.5*	-39.6
C[C@H](CO)N1C[C@H](C)[C@H](CN(C)CC2CCCCC2)Oc2ccc(NC(=O)Nc3ccc(C(F)(F)F)cc3)cc2C1=O	-0.6	61.9*	-45.5
O=C(CCCCC(=O)N/N=C/c1cccc(Oc2ccccc2)c1)NO	-0.2	7.1	78.5*
C[C@H](CO)N1C[C@H](C)[C@H](CN(C)S(=O)(=O)c2ccc(Cl)cc2)Oc2c(NC(=O)c3ccc(-c4nccs4)cc3)cccc2C1=O	-0.5	63.4*	-37.5
Cc1ccc(S(=O)(=O)N(C)C[C@@H]2Oc3ncc(C#Cc4ccc(C(F)(F)F)cc4)cc3C(=O)N([C@H](C)CO)C[C@@H]2C)cc1	1.5	89.3*	-3.1
